Laboratory results: ChEMBL document CHEMBL1129428 (J Med Chem, 1996)

How the values were obtained:
Rattus norvegicus [1] = assay: Compound was tested for anticonvulsant activity after Oral Administration into Rats by using MES screen test after 0.5h,dose 15 mg/kg; No activity was demonstarted; type: functional, organism-based; parameters: dose 15 mg/kg
Summary of the method: (§1)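 Rats received the compound orally. […] Rats were tested in the MES screen at 0.25, 0.5, 1, 2 and 4 h. Each value is the number of rats protected out of 4. The test followed NINDS procedures.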

Rattus norvegicus [2] = assay: Compound was tested for anticonvulsant activity after Oral Administration into Rats by using MES screen test after 1h,dose 15 mg/kg; number of rats out of four which were protected; type: functional; summary of the method: as §1
Mus musculus [3] = assay: Anticonvulsant activity after intraperitoneal injection into mice by using MES screen test after 0.5 hr; type: functional
Rattus norvegicus [4] = assay: Compound was tested for anticonvulsant activity after Oral Administration into Rats by using MES screen test after 4h,dose 15 mg/kg; number of rats out of four which were protected; type: functional; summary of the method: as §1
Rattus norvegicus [5] = assay: Compound was tested for anticonvulsant activity after Oral Administration into Rats by using MES screen test after 0.25h,dose 15 mg/kg; No activity was demonstarted; type: functional, organism-based; parameters: dose 15 mg/kg; summary of the method: as §1
Rattus norvegicus [6] = assay: Compound was tested for anticonvulsant activity after Oral Administration into Rats by using MES screen test after 2h,dose 15 mg/kg; number of rats out of four which were protected; type: functional; summary of the method: as §1
[7] = Protection index = TD50/ED50 (scPTZ ); type: ADME; details: read-out: PI
Summary of the method: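 Protection index calculated as TD50/ED50 from mouse intraperitoneal scPTZ ED50 and rotorod TD50 values, each taken at its own peak time.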

[8] = Compound was tested for toxicity after intraperitoneal injection into mice by using neurotoxicity screen test after 1 hr; type: organism-based; details: mouse, in vivo, ip
Summary of the method: (§2)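 Quantitative intraperitoneal mouse testing in the MES, scPTZ or rotorod neurotoxicity screens at the peak time given for each compound (0.25–2 h). ED50 or TD50 reported in mg/kg with 95% CI and slope (SE).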

Rattus norvegicus [9] = assay: Anticonvulsant activity after oral administration into rats; type: functional; parameters: concentration or dose not given beside the values
Rattus norvegicus [10] = assay: Compound was tested for anticonvulsant activity after Oral Administration into Rats by using MES screen test after 0.25h,dose 12.5 mg/kg; number of rats out of four which were protected; type: functional; summary of the method: as §1
Mus musculus [11] = assay: Compound was tested for toxicity after intraperitoneal injection into mice by using toxicity screen test after 4 hr; type: organism-based; details: in vivo, ip
Summary of the method: (§3)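 Mice injected intraperitoneally at 30, 100 and 300 mg/kg and examined 0.5 and 4 h afterwards. Each entry is the minimum dose giving activity (MES protection, scPTZ protection, or rotorod failure for neurotoxicity) in half or more of the mice. Activity is called absent if nothing occurs at 300 mg/kg.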

Rattus norvegicus [12] = assay: Compound was tested for anticonvulsant activity after Oral Administration into Rats by using MES screen test after 2h,dose 12.5 mg/kg; number of rats out of four which were protected; type: functional; summary of the method: as §1
[13] = Protection index = TD50/ED50 (MES); details: mouse, in vivo; read-out: PI
Mus musculus [14] = assay: Compound was tested for anticonvulsant activity after intraperitoneal injection into mice by using MES screen test after 1 hr; type: functional; details: ip; summary of the method: as §2
Mus musculus [15] = assay: Anticonvulsant activity after intraperitoneal injection into mice by using scPTZ screen after 0.5 hr; type: functional
Rattus norvegicus [16] = assay: Compound was tested for anticonvulsant activity after Oral Administration into Rats by using MES screen test after 4h,dose 12.5 mg/kg; number of rats out of four which were protected; type: functional; summary of the method: as §1
Mus musculus [17] = assay: Compound was tested for anticonvulsant activity after intraperitoneal injection into mice by using scPTZ screen test after 0.5 hr; type: functional; details: ip; summary of the method: as §3
Rattus norvegicus [18] = assay: Compound was tested for anticonvulsant activity after Oral Administration into Rats by using MES screen test after 1h,dose 12.5 mg/kg; number of rats out of four which were protected; type: functional; summary of the method: as §1
Mus musculus [19] = assay: Anticonvulsant activity after intraperitoneal injection into mice measured in a maximal electroshock scree (MES) screen; type: functional
[20] = Compound was tested for toxicity after intraperitoneal injection into mice by using neurotoxicity screen test after 0.5 hr; details: mouse, in vivo, ip
[21] = Compound was tested for toxicity after oral administration in rat by using neurotoxicity screen test after 0.25-24 hr; type: organism-based; details: in vivo
Summary of the method: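 Rat neurotoxicity after oral dosing, observed at 0.25, 0.5, 1, 2, 4, 6, 8 and 24 h (8 h omitted for one compound).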

Mus musculus [22] = assay: Compound was tested for anticonvulsant activity after intraperitoneal injection into mice by using scPTZ screen test after 1 hr; type: functional; details: ip; summary of the method: as §2
Mus musculus [23] = assay: Toxicity after intraperitoneal injection into mice by using toxicity screen test after 0.5 hr; type: organism-based; details: in vivo, ip; summary of the method: as §3
Rattus norvegicus [24] = assay: Compound was tested for anticonvulsant activity after Oral Administration into Rats by using MES screen test after 2h,dose 12.5 mg/kg; No activity was demonstarted; type: functional, organism-based; parameters: dose 12.5 mg/kg; summary of the method: as §1
Mus musculus [25] = assay: Compound was tested for anticonvulsant activity after intraperitoneal injection into mice by using MES screen test after 1h,dose 12.50 mg/kg; type: functional; details: ip
Mus musculus [26] = assay: Anticonvulsant activity after intraperitoneal injection into mice by using scPTZ screen test after 4 hr; type: functional
Rattus norvegicus [27] = assay: Compound was tested for anticonvulsant activity after Oral Administration into Rats by using MES screen test after 0.5h,dose 12.5 mg/kg; No activity was demonstarted; type: functional, organism-based; parameters: dose 12.5 mg/kg; summary of the method: as §1
[28] = Compound was tested for toxicity after intraperitoneal injection into mice by using neurotoxicity screen test after 2 hr; type: organism-based; details: mouse, in vivo, ip; summary of the method: as §2
Rattus norvegicus [29] = assay: Compound was tested for anticonvulsant activity after Oral Administration into Rats by using MES screen test after 4h,dose 12.5 mg/kg; No activity was demonstarted; type: functional, organism-based; parameters: dose 12.5 mg/kg; summary of the method: as §1
Mus musculus [30] = assay: Compound was tested for toxicity after intraperitoneal injection into mice using toxicity screen test; details: in vivo, ip
Rattus norvegicus [31] = assay: Compound was tested for anticonvulsant activity after Oral Administration into Rats by using MES screen test after 2h,dose 50 mg/kg; number of rats out of four which were protected; type: functional; summary of the method: as §1
Mus musculus [32] = assay: Compound was tested for anticonvulsant activity after intraperitoneal injection into mice by using MES screen test after 0.5 hr; type: functional; details: ip; summary of the method: as §3
Rattus norvegicus [33] = assay: Compound was tested for anticonvulsant activity after Oral Administration into Rats by using MES screen test after 4h,dose 50 mg/kg; number of rats out of four which were protected; type: functional; summary of the method: as §1
Rattus norvegicus [34] = assay: Compound was tested for anticonvulsant activity after Oral Administration into Rats by using MES screen test after 0.5h,dose 50 mg/kg; number of rats out of four which were protected; type: functional; summary of the method: as §1
Rattus norvegicus [35] = assay: Compound was tested for anticonvulsant activity after Oral Administration into Rats by using MES screen test after 1h,dose 50 mg/kg; number of rats out of four which were protected; number of rats out of four which were protected; type: functional; summary of the method: as §1
[36] = Compound was tested for […] after intraperitoneal injection into mice by using neurotoxicity screen test after 2 hr; type: organism-based; details: mouse, in vivo, ip; summary of the method: as §2
Rattus norvegicus [37] = assay: Compound was tested for anticonvulsant activity after Oral Administration into Rats by using MES screen test after 0.25h,dose 50 mg/kg; No activity was demonstarted; type: functional, organism-based; parameters: dose 50 mg/kg; summary of the method: as §1
[38] = Compound was tested for toxicity after intraperitoneal injection into mice by using neurotoxicity screen test after 4 hr; type: organism-based; details: mouse, in vivo, ip; summary of the method: as §3
Mus musculus [39] = assay: Compound was tested for anticonvulsant activity after intraperitoneal injection into mice by using MES screen test after 4 hr; type: functional; details: ip; summary of the method: as §3
Rattus norvegicus [40] = assay: Compound was tested for anticonvulsant activity after Oral Administration into rat by using MES screen test at 4 hr; type: functional
Summary of the method: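 Rats dosed orally, typically at 50 mg/kg first, then mostly 12.5 mg/kg (some compounds at 30 mg/kg), and tested by maximal electroshock. Four rats per compound, scored at 0.25, 0.5, 1, 2 and 4 h as the number of rats protected out of 4.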

Mus musculus [41] = assay: Compound was tested for anticonvulsant activity after intraperitoneal injection into mice by using scPTZ screen test after 4 hr; type: functional; details: ip; summary of the method: as §3
Rattus norvegicus [42] = assay: Compound was tested for anticonvulsant activity after Oral Administration into Rats by using MES screen test after 0.25h,dose 12.5 mg/kg; No activity was demonstarted; type: functional, organism-based; parameters: dose 12.5 mg/kg; summary of the method: as §1

Structure (SMILES)	Dose (Mus musculus [3])	Activity (Rattus norvegicus [10])	Dose (Mus musculus [11])	Activity (Rattus norvegicus [12])	selectivity ratio [13]	Dose (Mus musculus [15])	Activity (Rattus norvegicus [16])	ED50 (Mus musculus [17])	Activity (Rattus norvegicus [18])	Dose (Mus musculus [19])	TD50 [21]	Dose (Mus musculus [23])	Dose (Mus musculus [26])	Activity (Rattus norvegicus [27])	further results
CCC(C)(C)c1ccc(Oc2ccc(/C=N/NC(N)=O)cc2)cc1	300 mg/kg														Activity (Rattus norvegicus [1]): No activity; Activity (Rattus norvegicus [2]): 2; Activity (Rattus norvegicus [4]): 4; Activity (Rattus norvegicus [5]): No activity; Activity (Rattus norvegicus [6]): 3
C/C(=N/NC(N)=O)c1ccc(Sc2ccc(Br)cc2)cc1	100 mg/kg	1	300 mg/kg	4	11.3	300 mg/kg	4	41.9 mg/kg	4	30 mg/kg					selectivity ratio [7]: 1.03; TD50 at 1 h [8]: 43.2 mg/kg; Activity (Rattus norvegicus [9]): 3; ED50 (Mus musculus [14]): 3.82 mg/kg
O=C1NC(=O)C(c2ccccc2)(c2ccccc2)N1 [PHENYTOIN]	30 mg/kg		100 mg/kg							30 mg/kg	> 500 mg/kg	100 mg/kg			TD50 at 0.5 h [20]: 41.2 mg/kg; ED50 (Mus musculus [22]): > 50 mg/kg
Cc1ccc(C)c(Oc2ccc(/C=N/NC(N)=O)cc2)c1	100 mg/kg	1	300 mg/kg		10.3	30 mg/kg			1	100 mg/kg			300 mg/kg	No activity	Activity (Rattus norvegicus [24]): No activity; ED50 (Mus musculus [25]): 34.7 mg/kg; TD50 at 2 h [28]: 356 mg/kg; Activity (Rattus norvegicus [29]): No activity
NC(=O)N/N=C\c1ccc(Oc2cccc(Cl)c2)cc1	30 mg/kg		100 mg/kg			30 mg/kg		41.2 mg/kg		100 mg/kg			300 mg/kg		Dose (Mus musculus [30]): 300 mg/kg; Activity (Rattus norvegicus [31]): 4; ED50 (Mus musculus [32]): 27.7 mg/kg; Activity (Rattus norvegicus [33]): 4; Activity (Rattus norvegicus [34]): 4; Activity (Rattus norvegicus [35]): 4; TD50 at 2 h [36]: 64.5 mg/kg; Activity (Rattus norvegicus [37]): No activity
CC(C)(C)c1ccc(Oc2ccc(/C=N\NC(N)=O)cc2)cc1	100 mg/kg		100 mg/kg	4			4		4	30 mg/kg	> 500 mg/kg	100 mg/kg	100 mg/kg	No activity	TD50 at 4 h [38]: 106 mg/kg; ED50 (Mus musculus [39]): 8.87 mg/kg; ED50 (Rattus norvegicus [40]): 1.68 mg/kg; ED50 (Mus musculus [41]): > 150 mg/kg; Activity (Rattus norvegicus [42]): No activity
